Assays:
[1] = target: Transforming protein RhoA/Rho-related GTP-binding protein RhoC (Homo sapiens, UniProt P61586+P08134); assay: Inhibition of RhoA/C-mediated transcriptional response in human PC3 cells by serum response factor-luciferase reporter gene assay; assay type: cell-based; details: pc-3
PC-3 [2] = assay: Antiinvasive activity in human PC3 cells at 100 uM by Matrigel cell invasion assay; assay type: functional
Procedure, shortened: (§1)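 PC-3 cells (2 × 10^5) were seeded in low-serum DMEM (0.5% FBS) in the upper chamber of 24-well Matrigel inserts, with compound or DMSO. The lower well held the same 0.5% FBS medium, and cells were incubated 24 h at 37 °C in 5% CO2. Inserts were methanol-fixed, stained with 0.5% crystal violet, and non-invaded cells were wiped off. Stain was extracted in 20% acetic acid and read at 595 nm.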

PC-3 [3] = assay: Cytotoxicity against human PC3 cells assessed as inhibition of mitochondrial metabolism at 100 uM by WST-1 assay; assay type: functional
PC-3 [4] = assay: Cytotoxicity against human PC3 cells assessed as inhibition of mitochondrial metabolism at 10 uM by WST-1 assay; assay type: functional
PC-3 [5] = assay: Antiinvasive activity in human PC3 cells at 10 uM by Matrigel cell invasion assay; assay type: functional; procedure, shortened: as §1

| Compound | IC50 [1] | further results |
| --- | --- | --- |
| O=C(CCCNC(=O)c1cc(C(F)(F)F)cc(C(F)(F)F)c1)Nc1ccc(Cl)cc1 | 21 µM | – |
| O=C(CCCCNC(=O)c1cc(C(F)(F)F)cc(C(F)(F)F)c1)Nc1ccc(Cl)cc1 | > 100 µM | – |
| FC(F)(F)c1cc(CNCCCNc2ccc(Cl)cc2)cc(C(F)(F)F)c1 | 9.1 µM | inhibition at 100 µM (PC-3 [2]): 86% |
| O=C(N[C@@H]1CCC[C@@H]1C(=O)Nc1ccc(Cl)cc1)c1cc(C(F)(F)F)cc(C(F)(F)F)c1 | > 100 µM | – |
| O=C(NCCc1cn(-c2ccc(Cl)cc2)nn1)c1cc(C(F)(F)F)cc(C(F)(F)F)c1 | > 100 µM | – |
| O=C(CNC(=O)c1cc(C(F)(F)F)cc(C(F)(F)F)c1)Nc1ccc(Cl)cc1 | 33 µM | – |
| O=C(NCCCNc1ccc(Cl)cc1)c1cc(C(F)(F)F)cc(C(F)(F)F)c1 | 5.1 µM | – |
| O=C(NCc1csc(-c2ccc(Cl)cc2)n1)c1cc(C(F)(F)F)cc(C(F)(F)F)c1 | 4.1 µM | – |
| O=C(Nc1ccc(Cl)cc1)C1CCN(C(=O)c2cc(C(F)(F)F)cc(C(F)(F)F)c2)CC1 | 16 µM | – |
| O=C(CCNC(=O)c1cc(C(F)(F)F)cc(C(F)(F)F)c1)NCc1ccc(Cl)cc1 | > 100 µM | – |
| O=C(Nc1ccc(Cl)cc1)c1ccc(NC(=O)c2cc(C(F)(F)F)cc(C(F)(F)F)c2)cc1 | > 100 µM | inhibition at 100 µM (PC-3 [2]): 0% |
| O=C(CONC(=O)c1ccccc1)Nc1ccc(Cl)cc1 | > 100 µM | – |
| O=C(Nc1ccc(Cl)cc1)C1CCCN1C(=O)c1cc(C(F)(F)F)cc(C(F)(F)F)c1 (centres undefined) | 69 µM | inhibition at 100 µM (PC-3 [2]): 78% |
| O=C(Nc1ccccc1C(=O)Nc1ccc(Cl)cc1)c1cc(C(F)(F)F)cc(C(F)(F)F)c1 | > 100 µM | – |
| O=C(CONC(=O)c1cc(C(F)(F)F)cc(C(F)(F)F)c1)Nc1ccc(Cl)cc1 | 4.7 µM | – |
| O=C(CC1CC(c2cc(C(F)(F)F)cc(C(F)(F)F)c2)=NO1)Nc1ccc(Cl)cc1 (centres undefined) | 4.2 µM | inhibition at 100 µM (PC-3 [3]): 38% |
| O=C(c1cc(C(F)(F)F)cc(C(F)(F)F)c1)N1CCC(Nc2ccc(Cl)cc2)CC1 | 10.8 µM | inhibition at 10 µM (PC-3 [4]): 19%; inhibition at 100 µM (PC-3 [3]): 0% |

| Compound | IC50 [1] | further results |
| --- | --- | --- |
| O=C(CC1CCCCN1C(=O)c1cc(C(F)(F)F)cc(C(F)(F)F)c1)Nc1ccc(Cl)cc1 (centres undefined) | 9.5 µM | inhibition at 100 µM (PC-3 [3]): 14% |
| O=C(Nc1cc(C(F)(F)F)cc(C(F)(F)F)c1)C1CCN(C(=O)c2ccc(Cl)cc2)CC1 | 10 µM | inhibition at 10 µM (PC-3 [4]): 10%; inhibition at 100 µM (PC-3 [3]): 88% |
| O=C(c1cc(C(F)(F)F)cc(C(F)(F)F)c1)N1CCC(=O)N(c2ccc(Cl)cc2)CC1 | > 100 µM | – |
| O=C(CONC(=O)c1ccc(Cl)cc1)Nc1cc(C(F)(F)F)cc(C(F)(F)F)c1 | 8.6 µM | – |
| O=C(CCc1cn(-c2cc(C(F)(F)F)cc(C(F)(F)F)c2)nn1)Nc1ccc(Cl)cc1 | > 100 µM | – |
| O=C(CCNC(=O)c1cc(C(F)(F)F)cc(C(F)(F)F)c1)Nc1ccc(Cl)cc1 | 38 µM | inhibition at 100 µM (PC-3 [3]): 10% |
| O=C(CONC(=O)c1ccc(C(F)(F)F)cc1)Nc1ccc(Cl)cc1 | 29 µM | inhibition at 10 µM (PC-3 [4]): 0%; inhibition at 100 µM (PC-3 [3]): 56% |
| O=C(NCCC(=O)N1CCc2cc(Cl)ccc21)c1cc(C(F)(F)F)cc(C(F)(F)F)c1 | 13 µM | inhibition (INH) (PC-3 [5]): 0%; inhibition at 100 µM (PC-3 [2]): 0% |
| O=C(Nc1ccc(Cl)cc1)c1cccc(NC(=O)c2cc(C(F)(F)F)cc(C(F)(F)F)c2)c1 | 1.7 µM | – |
| CN(C(=O)CCNC(=O)c1cc(C(F)(F)F)cc(C(F)(F)F)c1)c1ccc(Cl)cc1 | > 100 µM | – |
| O=C(CONC(=O)c1cc(C(F)(F)F)cc(C(F)(F)F)c1)Nc1ccccc1 | 36 µM | inhibition at 10 µM (PC-3 [4]): 0%; inhibition at 100 µM (PC-3 [3]): 37% |
| O=C(NCCCOc1ccc(Cl)cc1)c1cc(C(F)(F)F)cc(C(F)(F)F)c1 | 8.9 µM | inhibition at 100 µM (PC-3 [2]): 26% |
| O=C(Nc1ccc(Cl)cc1)C1CCN(C(=O)c2cc(C(F)(F)F)cc(C(F)(F)F)c2)C1 (centres undefined) | 16.3 µM | inhibition at 100 µM (PC-3 [3]): 67% |
| O=C(CONC(=O)c1cccc(C(F)(F)F)c1)Nc1ccc(Cl)cc1 | 27 µM | inhibition at 10 µM (PC-3 [4]): 0%; inhibition at 100 µM (PC-3 [3]): 58% |
| O=C(CONC(=O)c1cc(C(F)(F)F)cc(C(F)(F)F)c1)Nc1cccc(Cl)c1 | 5.9 µM | – |
| O=C(CCNCc1cc(C(F)(F)F)cc(C(F)(F)F)c1)Nc1ccc(Cl)cc1 | 8.1 µM | inhibition (INH) (PC-3 [5]): 47% |

Reference: ChEMBL document CHEMBL1153198, “Design, synthesis and prostate cancer cell-based studies of analogs of the Rho/MKL1 transcriptional pathway inhibitor, CCG-1423” (Bioorg Med Chem Lett, 2010)
